Source: ChEMBL document CHEMBL1772938, “Optimization of 3-(phenylthio)quinolinium compounds against opportunistic fungal pathogens” (Eur J Med Chem, 2011)

Assays:
[1] = tested on: Aspergillus fumigatus; experiment: Antimicrobial activity against Aspergillus fumigatus ATCC 90906 by alamar blue assay; type: functional, organism-based
Method in brief: (§1)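 Modified CLSI broth microdilution. DMSO stocks were serially diluted in saline and run in duplicate. Inoculum was set by the 0.5 McFarland standard in YM broth for MIC, or in RPMI-1640 + 5% Alamar Blue for IC50. The top final concentration was 20 μg/mL. Fluorescence (544ex/590em) was read before and after incubation. IC50 was taken from % growth versus concentration; MIC was read visually as no blue-to-pink change.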

[2] = tested on: Nakaseomyces glabratus; experiment: Antimicrobial activity against Candida glabrata ATCC 90030 by CLSI method; type: functional
Method in brief: (§2)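 Modified CLSI microdilution. DMSO samples were serially diluted in saline and tested in duplicate against inoculum adjusted by the 0.5 McFarland standard. The final test range started at 20 μg/mL. Plates were read before and after incubation. IC50 came from % growth versus concentration; MIC was the lowest concentration without visible growth. Growth, solvent, blank and amphotericin B controls were on each plate.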

[3] = tested on: Nakaseomyces glabratus; experiment: Antimicrobial activity against Candida glabrata ATCC 90030 by alamar blue assay; type: functional, organism-based
[4] = tested on: Cryptococcus neoformans; experiment: Antimicrobial activity against Cryptococcus neoformans ATCC 90113 by alamar blue assay; type: functional, organism-based
[5] = tested on: Cryptococcus neoformans; experiment: Antimicrobial activity against Cryptococcus neoformans ATCC 90113 by CLSI method; type: functional
Method in brief: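 C. neoformans in Sabouraud dextrose broth, inoculum per the 0.5 McFarland standard. Saline serial dilutions of DMSO samples were tested in duplicate, with a final top concentration of 20 μg/mL. OD 630 nm was read before and after incubation. IC50 was derived from % growth versus concentration. MIC was judged visually as the lowest concentration with no detectable growth. Amphotericin B served as the drug control.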

[6] = tested on: Aspergillus fumigatus; experiment: Antimicrobial activity against Aspergillus fumigatus ATCC 90906 by CLSI method; type: functional; method in brief: as §1
[7] = Selectivity index, ratio of TC50 for african green monkey Vero cells to IC50 for Cryptococcus neoformans ATCC 90113; type: toxicity, cell-based; settings: read-out: Selectivity Index
[8] = Cytotoxicity against african green monkey Vero cells after 48 hrs by neutral red assay; type: cell-based; settings: chlorocebus sabaeus, read-out: TC50
Method in brief: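 VERO kidney cells were seeded at 25,000 cells/well and incubated 24 h. Samples were added up to 10 μg/mL and incubated a further 48 h. Viable cells were counted by neutral red uptake. IC50 came from growth-inhibition dose curves. Doxorubicin was the positive control and DMSO the vehicle control.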

[9] = tested on: Candida albicans; experiment: Antimicrobial activity against Candida albicans ATCC 90028 by CLSI method; type: functional
Method in brief: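 C. albicans inoculum was made to the 0.5 McFarland standard in Sabouraud dextrose broth or RPMI 1640. Samples came from DMSO stocks serially diluted in saline, in duplicate, starting at a final 20 μg/mL. Plates were read at OD 630 nm before and after incubation. IC50 came from the % growth versus concentration plot; MIC was the lowest concentration with no visible growth. Included: growth, solvent and blank controls, plus amphotericin B.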

[10] = tested on: Candida albicans; experiment: Antimicrobial activity against Candida albicans ATCC 90028 by alamar blue assay; type: functional, organism-based
[11] = tested on: Pichia kudriavzevii; experiment: Antimicrobial activity against Candida krusei ATCC 6258 by CLSI method; type: functional; method in brief: as §2
[12] = tested on: Pichia kudriavzevii; experiment: Antimicrobial activity against Candida krusei ATCC 6258 by alamar blue assay; type: functional, organism-based

| Structure (SMILES) | MIC [2] [µg/mL] | MIC [5] [µg/mL] | MIC [6] [µg/mL] | MIC [9] [µg/mL] | MIC [11] [µg/mL] | IC50 [1] [µg/mL] | MFC [2] [µg/mL] | IC50 [3] [µg/mL] | IC50 [4] [µg/mL] | MFC [5] [µg/mL] | MFC [6] [µg/mL] | selectivity ratio [7] | CC50 at 48 h [8] [µg/mL] | MFC [9] [µg/mL] | IC50 [10] [µg/mL] | MFC [11] [µg/mL] | IC50 [12] [µg/mL] |
| --- | --- | --- | --- | --- | --- | --- | --- | --- | --- | --- | --- | --- | --- | --- | --- | --- | --- |
| N#Cc1ccccc1Sc1cc2ccccc2[n+](CCCCCC2CCCCC2)c1.[I-] | 20 | 1.3 | 19 | 10 | 2.5 | 5 | 20 | 12 | 1.1 | 10 | 20 | 9.1 | 10 | 10 | 3.3 | 5 | 0.7 |
| [I-].c1ccc(Sc2cc3ccccc3[n+](CCCCCC3CCCCC3)c2)cc1 | 20 | 1.3 | 10 | 5 | 1.3 | – | 20 | 15 | – | 2.5 | > 20 | 9.2 | 4.6 | 10 | – | 2.5 | – |
| COc1cccc(Sc2cc3ccccc3[n+](CCCCCc3ccccc3)c2)c1.[I-] | – | 20 | 5 | > 20 | – | 3.5 | – | – | 10 | > 20 | > 20 | – | > 10 | > 20 | > 20 | – | – |
| Brc1cccc(Sc2cc3ccccc3[n+](CCCCCc3ccccc3)c2)c1.[I-] | – | 5 | 10 | 20 | – | 2.5 | – | – | 2 | 10 | > 20 | – | > 10 | > 20 | 10 | – | – |
| Brc1ccccc1Sc1cc2ccccc2[n+](CCCCCC2CCCCC2)c1.[I-] | 5 | 0.6 | 2.5 | 2.5 | 0.6 | 2 | 10 | 3.2 | 0.3 | 1.3 | 20 | 32 | 9.7 | 2.5 | 1.4 | 1.3 | 0.3 |
| [I-].c1ccc(CCCCC[n+]2cc(Sc3ccccc3)cc3ccccc32)cc1 | – | 5 | 1.3 | 10 | – | – | – | – | – | > 20 | > 20 | – | – | > 20 | – | – | – |
| Cc1cccc(Sc2cc3ccccc3[n+](CCCCCc3ccccc3)c2)c1.[I-] | – | 2.5 | > 20 | > 20 | – | 20 | – | – | 1.4 | 20 | > 20 | – | 8.8 | > 20 | > 20 | – | – |

Continued by falling MIC [5], values first:

| MIC [2] [µg/mL] | MIC [5] [µg/mL] | MIC [6] [µg/mL] | MIC [9] [µg/mL] | MIC [11] [µg/mL] | Structure (SMILES) | IC50 [1] [µg/mL] | MFC [2] [µg/mL] | IC50 [3] [µg/mL] | IC50 [4] [µg/mL] | MFC [5] [µg/mL] | MFC [6] [µg/mL] | selectivity ratio [7] | CC50 at 48 h [8] [µg/mL] | MFC [9] [µg/mL] | IC50 [10] [µg/mL] | MFC [11] [µg/mL] | IC50 [12] [µg/mL] |
| --- | --- | --- | --- | --- | --- | --- | --- | --- | --- | --- | --- | --- | --- | --- | --- | --- | --- |
| 20 | 0.6 | 10 | 5 | 0.6 | Fc1cccc(Sc2cc3ccccc3[n+](CCCCCC3CCCCC3)c2)c1.[I-] | 5.3 | 20 | 12 | 0.5 | 2.5 | 20 | 13 | 6.6 | 10 | 2.7 | 1.3 | 0.3 |
| 20 | 0.6 | 10 | 5 | 1.3 | COc1cccc(Sc2cc3ccccc3[n+](CCCCCC3CCCCC3)c2)c1.[I-] | 5.5 | > 20 | 16 | 0.4 | 2.5 | 20 | 11 | 4.5 | 10 | 2.7 | 1.3 | 0.6 |
| 10 | 0.3 | 5 | 2.5 | 0.6 | Cc1ccc(Sc2cc3ccccc3[n+](CCCCCC3CCCCC3)c2)cc1.[I-] | 2.7 | 10 | 5.5 | 0.2 | 1.3 | 5 | 14 | 2.8 | 5 | 1.3 | 1.3 | 0.5 |
